According to ChEMBL document CHEMBL4229515, “A novel synthesis of 2-arylbenzimidazoles in molecular sieves-MeOH system and their antitubercular activity” (Bioorg Med Chem, 2018):
Values after ≈ are worked out from the molar mass of the structure shown.

Assays:
[1] = test system: Mycobacterium tuberculosis; assay: Antimycobacterial activity against Mycobacterium tuberculosis H37Rv by BACTEC 460 radiometric method; format: functional
Summary of the method: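 Radiometric BACTEC assay against the H37Rv strain, run per a previously reported method. Positive controls were rifampicin, streptomycin and isoniazid. The MIC was read in µM.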

Mus musculus [2] = assay: Acute toxicity in Swiss albino mouse assessed as effect on body weight at 5 mg/kg, po after 7 days (reference value: 28.25 +/- 0.54 g); format: organism-based; details: in vivo, 168 h
Mus musculus [3] = assay: Acute toxicity in Swiss albino mouse assessed as effect on RBC count at 5 mg/kg, po after 7 days (reference value: 7.61 +/- 0.54 10^6/mm3); format: organism-based; details: in vivo, 168 h
Mus musculus [4] = assay: Acute toxicity in Swiss albino mouse assessed as effect on SGPT levels at 5 mg/kg, po after 7 days (reference value: 16.08 +/- 1.38 U/L); format: organism-based; details: in vivo, 168 h
Mus musculus [5] = assay: Acute toxicity in Swiss albino mouse assessed as effect on SGOT levels at 5 mg/kg, po after 7 days (reference value: 15.11 +/- 1.25 U/L); format: organism-based; details: in vivo, 168 h
Mus musculus [6] = assay: Acute toxicity in Swiss albino mouse assessed as effect on haemoglobin levels at 5 mg/kg, po after 7 days (reference value: 12.29 +/- 0.53 g/dL); format: organism-based; details: in vivo, 168 h
Mus musculus [7] = assay: Acute toxicity in Swiss albino mouse assessed as effect on triglyceride levels at 5 mg/kg, po after 7 days (reference value: 45.21 +/- 2.95 mg/dL); format: organism-based; details: in vivo, 168 h
Mus musculus [8] = assay: Acute toxicity in Swiss albino mouse assessed as effect on tissue protein levels at 5 mg/kg, po after 7 days (reference value: 0.06 +/- 0.004 mg/mL); format: organism-based; details: in vivo, 168 h
Mus musculus [9] = assay: Acute toxicity in Swiss albino mouse assessed as effect on body weight at 50 mg/kg, po after 7 days (reference value: 28.25 +/- 0.54 g); format: organism-based; details: in vivo, 168 h
Mus musculus [10] = assay: Acute toxicity in Swiss albino mouse assessed as effect on RBC count at 50 mg/kg, po after 7 days (reference value: 7.61 +/- 0.54 10^6/mm3); format: organism-based; details: in vivo, 168 h
Mus musculus [11] = assay: Acute toxicity in Swiss albino mouse assessed as effect on WBC count at 50 mg/kg, po after 7 days (reference value: 7.47 +/- 1.61 10^3/mm3); format: organism-based; details: in vivo, 168 h
Mus musculus [12] = assay: Acute toxicity in Swiss albino mouse assessed as effect on ALKP levels at 50 mg/kg, po after 7 days (reference value: 219.20 +/- 5.9 U/L); format: organism-based; details: in vivo, 168 h
Mus musculus [13] = assay: Acute toxicity in Swiss albino mouse assessed as effect on haemoglobin levels at 50 mg/kg, po after 7 days (reference value: 12.29 +/- 0.53 g/dL); format: organism-based; details: in vivo, 168 h
Mus musculus [14] = assay: Acute toxicity in Swiss albino mouse assessed as effect on albumin levels at 50 mg/kg, po after 7 days (reference value: 3.53 +/- 0.35 mg/dL); format: organism-based; details: in vivo, 168 h
Mus musculus [15] = assay: Acute toxicity in Swiss albino mouse assessed as effect on MDA levels per mg of tissue protein at 50 mg/kg, po after 7 days (reference value: 0.24 +/- 0.05 nmol); format: organism-based; details: in vivo, 168 h
Mus musculus [16] = assay: Acute toxicity in Swiss albino mouse assessed as effect on SGPT levels at 300 mg/kg, po after 7 days (reference value: 16.08 +/- 1.38 U/L); format: organism-based; details: in vivo, 168 h
Mus musculus [17] = assay: Acute toxicity in Swiss albino mouse assessed as effect on cholesterol levels at 300 mg/kg, po after 7 days (reference value: 89.73 +/- 10.76 mg/dL); format: organism-based; details: in vivo, 168 h
Mus musculus [18] = assay: Acute toxicity in Swiss albino mouse assessed as effect on triglyceride levels at 300 mg/kg, po after 7 days (reference value: 45.21 +/- 2.95 mg/dL); format: organism-based; details: in vivo, 168 h
Mus musculus [19] = assay: Acute toxicity in Swiss albino mouse assessed as effect on serum protein levels at 300 mg/kg, po after 7 days (reference value: 0.10 +/- 0.004 mg/mL); format: organism-based; details: in vivo, 168 h
Mus musculus [20] = assay: Acute toxicity in Swiss albino mouse assessed as effect on tissue protein levels at 300 mg/kg, po after 7 days (reference value: 0.06 +/- 0.004 mg/mL); format: organism-based; details: in vivo, 168 h
Mus musculus [21] = assay: Acute toxicity in Swiss albino mouse assessed as effect on MDA levels per mg of tissue protein at 300 mg/kg, po after 7 days (reference value: 0.24 +/- 0.05 nmol); format: organism-based; details: in vivo, 168 h
Mus musculus [22] = assay: Acute toxicity in Swiss albino mouse assessed as effect on body weight at 1000 mg/kg, po after 7 days (reference value: 28.25 +/- 0.54 g); format: organism-based; details: in vivo, 168 h
Mus musculus [23] = assay: Acute toxicity in Swiss albino mouse assessed as effect on WBC count at 1000 mg/kg, po after 7 days (reference value: 7.47 +/- 1.61 10^3/mm3); format: organism-based; details: in vivo, 168 h
Mus musculus [24] = assay: Acute toxicity in Swiss albino mouse assessed as effect on albumin levels at 1000 mg/kg, po after 7 days (reference value: 3.53 +/- 0.35 mg/dL); format: organism-based; details: in vivo, 168 h
Mus musculus [25] = assay: Acute toxicity in Swiss albino mouse assessed as effect on serum protein levels at 1000 mg/kg, po after 7 days (reference value: 0.10 +/- 0.004 mg/mL); format: organism-based; details: in vivo, 168 h
Mus musculus [26] = assay: Acute toxicity in Swiss albino mouse assessed as effect on GSH levels per mg of tissue protein at 1000 mg/kg, po after 7 days (reference value: 17.64 +/- 1.03 micromol); format: organism-based; details: in vivo, 168 h
Mus musculus [27] = assay: Acute toxicity in Swiss albino mouse assessed as change in morbidity up to 300 mg/kg, po measured over 7 days; format: organism-based; details: in vivo, 168 h
Summary of the method: (§1)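 Single acute oral dose of 5, 50, 300 or 1000 mg/kg body weight, with an untreated control group; n=6 mice per group. Animals observed for 7 days for morbidity, mortality, behaviour and body weight. At the end, blood and serum were analysed, and organs were examined grossly with absolute and relative weights. Data are mean±SE; P<0.05 was taken as significant versus control and the lower-dose groups.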

[28] = Acute toxicity in Swiss albino mouse assessed as mortality at 1000 mg/kg, po measured over 7 days; format: organism-based; details: in vivo, read-out: Activity; summary of the method: as §1
Mus musculus [29] = assay: Acute toxicity in Swiss albino mouse assessed as inactivity at 1000 mg/kg, po measured over 7 days; format: organism-based; details: in vivo, 168 h; summary of the method: as §1
Mus musculus [30] = assay: Acute toxicity in Swiss albino mouse assessed as effect on absolute liver weight at 5 to 1000 mg/kg, po after 7 days; format: organism-based; details: in vivo, 168 h; summary of the method: as §1
Mus musculus [31] = assay: Acute toxicity in Swiss albino mouse assessed as effect on absolute brain weight at 5 to 1000 mg/kg, po after 7 days; format: organism-based; details: in vivo, 168 h; summary of the method: as §1
Mus musculus [32] = assay: Acute toxicity in Swiss albino mouse assessed as effect on absolute spleen weight at 5 to 1000 mg/kg, po after 7 days; format: organism-based; details: in vivo, 168 h; summary of the method: as §1
Mus musculus [33] = assay: Acute toxicity in Swiss albino mouse assessed as effect on relative liver weight at 1000 mg/kg, po after 7 days; format: organism-based; details: in vivo, 168 h; summary of the method: as §1
Mus musculus [34] = assay: Acute toxicity in Swiss albino mouse assessed as effect on relative lung weight at 5 to 1000 mg/kg, po after 7 days; format: organism-based; details: in vivo, 168 h; summary of the method: as §1
Mus musculus [35] = assay: Acute toxicity in Swiss albino mouse assessed as effect on relative brain weight at 5 to 1000 mg/kg, po after 7 days; format: organism-based; details: in vivo, 168 h; summary of the method: as §1
Mus musculus [36] = assay: Acute toxicity in Swiss albino mouse assessed as effect on relative spleen weight at 5 to 1000 mg/kg, po after 7 days; format: organism-based; details: in vivo, 168 h; summary of the method: as §1

COc1ccc2c(c1)nc(-c1ccccc1OC)n2Cc1ccccc1OC
MIC [1]: 16 µM (≈ 5.99 µg/mL)
Activity (Mus musculus [2]): 28.47 g
Activity (Mus musculus [3]): 6.92 10^6/mm3
Activity (Mus musculus [4]): 15.26 U/L
Activity (Mus musculus [5]): 11.96 U/L
Activity (Mus musculus [6]): 10.81 g/dL
Activity (Mus musculus [7]): 48.61 mg/dL
Activity (Mus musculus [8]): 0.06 mg/mL
Activity (Mus musculus [9]): 27.61 g
Activity (Mus musculus [10]): 7.44 10^6/mm3
Activity (Mus musculus [11]): 6.33 10^3/mm3
Activity (Mus musculus [12]): 171.7 U/L
Activity (Mus musculus [13]): 11.45 g/dL
Activity (Mus musculus [14]): 3.58 mg/dL
Activity (Mus musculus [15]): 0.32 nmol
Activity (Mus musculus [16]): 12.26 U/L
Activity (Mus musculus [17]): 97.14 mg/dL
Activity (Mus musculus [18]): 43.04 mg/dL
Activity (Mus musculus [19]): 0.09 mg/mL
Activity (Mus musculus [20]): 0.05 mg/mL
Activity (Mus musculus [21]): 0.39 nmol
Activity (Mus musculus [22]): 22.86 g
Activity (Mus musculus [23]): 6.67 10^3/mm3
Activity (Mus musculus [24]): 2.89 mg/dL
Activity (Mus musculus [25]): 0.09 mg/mL
Activity (Mus musculus [26]): 19.34 µmol
Activity (Mus musculus [27]): Non-Toxic
mortality at 168 h [28]: 50%
Activity (Mus musculus [29]): Non-Toxic
Activity (Mus musculus [30]): Non-Toxic
Activity (Mus musculus [31]): Non-Toxic
Activity (Mus musculus [32]): Non-Toxic
Activity (Mus musculus [33]): Toxic
Activity (Mus musculus [34]): Non-Toxic
Activity (Mus musculus [35]): Non-Toxic
Activity (Mus musculus [36]): Non-Toxic
